# According to ChEMBL document CHEMBL3992564, “Design and synthesis of novel, potent and selective hypoxanthine analogs as adenosine A1 receptor antagonists and their biological evaluation” (Bioorg Med Chem, 2017):
# Active and inactive are the calls of the source. The rule behind the calls is not given here.
# Columns and labels:
# Adenosine receptor A1 [1] = target: T1, Adenosine receptor A1 (Homo sapiens, UniProt P30542); test: Displacement of [3H]DPCPX from human adenosine A1 receptor expressed in HEK293 cell membranes after 90 mins
# T1 sequence (P30542 whole entry): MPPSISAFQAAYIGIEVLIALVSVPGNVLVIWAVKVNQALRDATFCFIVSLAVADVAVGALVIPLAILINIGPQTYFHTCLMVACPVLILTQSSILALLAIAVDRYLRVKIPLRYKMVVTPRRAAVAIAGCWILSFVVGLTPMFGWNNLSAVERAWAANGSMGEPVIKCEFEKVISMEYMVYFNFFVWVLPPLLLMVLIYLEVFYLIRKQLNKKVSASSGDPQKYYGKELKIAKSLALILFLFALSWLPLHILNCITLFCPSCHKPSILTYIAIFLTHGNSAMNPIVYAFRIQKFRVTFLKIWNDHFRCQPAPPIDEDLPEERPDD
# [2] = target: T2, Adenosine receptor A2b (Homo sapiens) (UniProt P29275); test: Displacement of [3H]MRS-1754 from human adenosine A2B receptor expressed in HEK293 cell membranes at 1 uM after 90 mins relative to control
# T2 sequence (whole entry): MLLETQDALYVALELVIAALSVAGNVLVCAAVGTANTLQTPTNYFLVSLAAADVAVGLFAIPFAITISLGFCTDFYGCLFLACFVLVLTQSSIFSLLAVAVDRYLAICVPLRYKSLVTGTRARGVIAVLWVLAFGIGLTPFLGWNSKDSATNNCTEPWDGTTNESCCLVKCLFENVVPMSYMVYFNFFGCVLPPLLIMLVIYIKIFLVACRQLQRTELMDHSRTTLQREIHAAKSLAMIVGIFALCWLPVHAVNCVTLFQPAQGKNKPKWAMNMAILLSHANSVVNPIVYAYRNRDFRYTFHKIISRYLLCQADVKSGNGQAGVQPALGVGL
# Method in brief: (§1)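 Membranes from HEK-293 cells stably transfected with human receptor, pre-treated with adenosine deaminase. Radioligands: 1 nM [3H]DPCPX (A1), 1 nM [3H]ZM241385 (A2A), 1.6 nM [3H]MRS-1754 (A2B), 2 nM [3H]HEMADO (A3). Buffers: Tris pH 7.4 (A1, A2A, A3) or pH 6.5 (A2B), with ADA. Incubated 90 min at room temperature, then filtered. Nonspecific binding defined with 100 µM NECA. Ki from 8 concentrations run in triplicate.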
# Adenosine receptor A2a = Adenosine receptor A2a (Homo sapiens, UniProt P29274); test: Displacement of [3H]ZM241385 from human adenosine A2A receptor expressed in HEK293 cell membranes at 1 uM after 90 mins relative to control; method in brief: as §1
# Chain of Adenosine receptor A2a (P29274 whole entry): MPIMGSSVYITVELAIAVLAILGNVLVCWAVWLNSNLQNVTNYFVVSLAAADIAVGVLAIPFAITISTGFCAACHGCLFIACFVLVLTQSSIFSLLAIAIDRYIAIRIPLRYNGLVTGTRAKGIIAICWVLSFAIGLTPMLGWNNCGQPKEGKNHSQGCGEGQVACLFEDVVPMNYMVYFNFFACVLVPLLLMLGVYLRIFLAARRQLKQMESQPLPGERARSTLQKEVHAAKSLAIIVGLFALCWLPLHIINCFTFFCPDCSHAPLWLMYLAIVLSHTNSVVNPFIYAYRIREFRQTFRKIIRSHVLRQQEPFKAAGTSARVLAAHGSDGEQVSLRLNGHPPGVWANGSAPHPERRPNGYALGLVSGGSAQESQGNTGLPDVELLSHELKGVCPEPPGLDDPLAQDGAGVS
# [3] = Metabolic stability in rat liver microsomes assessed as parent compound remaining measured after 30 mins in presence of NADPH; assay type: ADME, microsome; details: read-out: Stability
# [4] = Metabolic stability in human liver microsomes assessed as parent compound remaining measured after 30 mins in presence of NADPH; assay type: ADME, microsome; details: read-out: Stability
# Adenosine receptor A1 [5] = target: T1, Adenosine receptor A1; test: (§2) Antagonist activity at human adenosine A1 receptor expressed in HEK293 cells assessed as reduction in CPA-mediated inhibition of forskolin-stimulated cAMP level preincubated for 15 mins followed by CPA treatment for 15 mins and subsequent addition of forskolin measured after 30 mins by HTRF assay; assay type: functional, cell-based
# [6] = target: T3, Adenosine receptor A3 (Homo sapiens) (UniProt P0DMS8); test: Displacement of [3H]HEMADO from human adenosine A3 receptor expressed in HEK293 cell membranes at 1 uM after 90 mins relative to control; method in brief: as §1
# T3 sequence (whole entry): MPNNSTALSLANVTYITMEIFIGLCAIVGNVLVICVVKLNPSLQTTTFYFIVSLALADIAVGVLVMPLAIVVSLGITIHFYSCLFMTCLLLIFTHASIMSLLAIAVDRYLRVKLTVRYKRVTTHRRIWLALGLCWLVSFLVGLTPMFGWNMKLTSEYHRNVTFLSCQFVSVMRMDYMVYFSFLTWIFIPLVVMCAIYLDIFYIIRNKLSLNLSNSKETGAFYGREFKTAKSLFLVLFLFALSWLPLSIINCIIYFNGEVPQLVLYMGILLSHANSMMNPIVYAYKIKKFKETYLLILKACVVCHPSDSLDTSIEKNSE
# [7] = target: T4, Adenosine receptor A1 (Homo sapiens) (UniProt P30542); test: Displacement of [3H]DPCPX from human adenosine A1 receptor expressed in HEK293 cell membranes at 1 uM after 90 mins relative to control; method in brief: as §1
# T4 sequence (whole entry): T1 sequence (P30542 whole entry)
# Rattus norvegicus [8] = test: Diuretic activity in Wistar rat at 0.1 mg/kg, po via gavage measured after 4 hrs; assay type: functional, organism-based
# Method in brief: (§3)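 Male Wistar rats (250-300 g, n = 6) dosed orally at 5 mL/kg. Vehicles: DMAC 5%/NaOH/saline, or NMP 10%/PEG-400 20%/saline pH 12.0. Rats were then kept singly in metabolic cages without food or water for 4 h. Urine volume, Na+ and K+ were measured with a biochemistry analyser.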
# Rattus norvegicus [9] = test: Natriuretic activity in Wistar rat at 0.1 mg/kg, po via gavage measured after 4 hrs; assay type: functional, organism-based; method in brief: as §3
# Adenosine receptor A3 = target: T5, Adenosine receptor A3 (Homo sapiens, UniProt P0DMS8); test: Displacement of [3H]HEMADO from human adenosine A3 receptor expressed in HEK293 cell membranes after 90 mins; method in brief: as §1
# T5 sequence (P0DMS8 whole entry): T3 sequence (whole entry)
# [10] = target: T4, Adenosine receptor A1 (Homo sapiens); test: as §2, with “level at 30 uM” for “level”, “assay relative to control” for “assay”; assay type: functional, cell-based
# Method in brief: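 Overnight HEK-A1 or HEK-A2B cultures were treated with 1 U/mL ADA for 90 min at 37°C. Compound was added for 15 min, then agonist for 15 min (1 nM CPA for A1; 70 nM NECA for A2B) at room temperature in incomplete DMEM with ADA. Rolipram (20 µM) was included for A1 only. cAMP was read by HTRF.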
# Liver [11] = test: Metabolic stability in rat liver microsomes assessed as metabolic rate measured after 30 mins in presence of NADPH; assay type: ADME, microsome; details: 0.5 h
# Liver [12] = test: Metabolic stability in human liver microsomes assessed as metabolic rate measured after 30 mins in presence of NADPH; assay type: ADME, microsome; details: 0.5 h
SMILES,Ki (Adenosine receptor A1 [1]) [nM],inhibition [2] [%],inhibition (Adenosine receptor A2a) [%],inhibition [6] [%],also measured
CCCn1c(Nc2cccc(F)c2)nc2nc(C3CCCC3)[nH]c2c1=O,4500,16,31,–,–
COc1ccc(CCN(C)CCCC(C#N)(c2ccc(OC)c(OC)c2)C(C)C)cc1OC (configuration not stated),–,–,–,–,remaining at 0.5 h [3]: 68%; remaining at 0.5 h [4]: 78%
CCCn1c(-c2cccc(O)c2)nc2nc(C3CCCC3)[nH]c2c1=O,1,100,74,–,Ki (Adenosine receptor A1 [5]): 0.2 nM
CCCn1c(Oc2cncc(Cl)c2)nc2nc(C3CCCC3)[nH]c2c1=O,12,37,22,76,Ki (Adenosine receptor A1 [5]): 2.2 nM
CCCn1c(O[C@@H]2CCOC2)nc2nc(C3CCCC3)[nH]c2c1=O,50,–,–,–,–
CCCn1c(Oc2cccnc2Cl)nc2nc(C3CCCC3)[nH]c2c1=O,3.6,–,–,–,–
CCCn1c(OC2CCOC2)nc2nc(C3CCCC3)[nH]c2c1=O (configuration not stated),59,–,–,–,–
CCCn1c(NCc2cccc(Cl)c2)nc2nc(C3CCCC3)[nH]c2c1=O,120,–,–,–,–
CCCn1c(Nc2ccccc2)nc2nc(C3CCCC3)[nH]c2c1=O,> 1000,–,–,–,–
CCCn1c(Nc2cccc(C(F)(F)F)c2)nc2nc(C3CCCC3)[nH]c2c1=O,370,5,27,–,–
CCCn1c(Oc2cccc3[nH]ccc23)nc2nc(C3CCCC3)[nH]c2c1=O,74,–,–,–,–
CCCn1c(NCC(=O)O)nc2nc(C3CCCC3)[nH]c2c1=O,–,9,0,0,inhibition [7]: 72%
CCCn1c(OC2CCOCC2)nc2nc(C3CCCC3)[nH]c2c1=O,20,56,82,0,Ki (Adenosine receptor A1 [5]): 12 nM
CCCn1c(=O)c2nc(C34CC5CC(CC3C5)C4)[nH]c2n(CCC)c1=O,–,–,–,–,Activity (Rattus norvegicus [8]): Active; Activity (Rattus norvegicus [9]): Active
CCCn1c(Oc2cccc(OC)c2)nc2nc(C3CCCC3)[nH]c2c1=O,–,70,36,–,IC50 (Adenosine receptor A3): 430 nM
CCCn1c(Oc2ccc3[nH]ccc3c2)nc2nc(C3CCCC3)[nH]c2c1=O,36,0,0,34,–
CCCn1c(NCc2ccc(C)cc2)nc2nc(C3CCCC3)[nH]c2c1=O,27,6,0,24,–
CCCn1c(OC2CCCC2)nc2nc(C3CCCC3)[nH]c2c1=O,14,92,85,79,Ki (Adenosine receptor A1 [5]): 13 nM
CCCn1c(NCc2ccc(C(=O)O)cc2)nc2nc(C3CCCC3)[nH]c2c1=O,–,16,31,–,inhibition [7]: 54%

SMILES,Ki (Adenosine receptor A1 [1]) [nM],inhibition [2] [%],inhibition (Adenosine receptor A2a) [%],inhibition [6] [%],also measured
CCCn1c(NCc2ccc(C(F)(F)F)cc2)nc2nc(C3CCCC3)[nH]c2c1=O,23,0,0,23,–
CCCn1c(NCCO)nc2nc(C3CCCC3)[nH]c2c1=O,–,31,5,0,inhibition [7]: 36%
CCCn1c(-c2ccc(C(F)(F)F)cc2)nc2nc(C3CCCC3)[nH]c2c1=O,–,12,0,5,inhibition [7]: 70%
CCCn1c(-c2cccc(C(=O)O)c2)nc2nc(C3CCCC3)[nH]c2c1=O,–,–,–,–,inhibition [7]: inactive; inhibition [10]: < 50%
CCCn1c(Nc2ccc(F)cc2)nc2nc(C3CCCC3)[nH]c2c1=O,> 1000,6,0,24,–
CCCn1c(Oc2ccc(C(N)=O)cc2)nc2nc(C3CCCC3)[nH]c2c1=O,> 1000,–,–,–,–
CCCn1c(OC2CCN(C)C2)nc2nc(C3CCCC3)[nH]c2c1=O (configuration not stated),> 1000,–,–,–,–
CCCn1c(Oc2cccc(CC(=O)O)c2)nc2nc(C3CCCC3)[nH]c2c1=O,> 1000,–,–,–,–
CCCn1c(Oc2ccc(C)nc2)nc2nc(C3CCCC3)[nH]c2c1=O,630,–,–,–,–
CCCn1c(Oc2cccc3cc[nH]c23)nc2nc(C3CCCC3)[nH]c2c1=O,5.5,42,25,40,Ki (Adenosine receptor A1 [5]): 5.6 nM
CCCn1c(-c2cccc(C(F)(F)F)c2)nc2nc(C3CCCC3)[nH]c2c1=O,–,14,0,0,inhibition [7]: 100%; Ki (Adenosine receptor A1 [5]): 12 nM
CCCn1c(Oc2cc(C)ccn2)nc2nc(C3CCCC3)[nH]c2c1=O,> 1000,–,–,–,–
CCCn1c(O[C@H]2CCOC2)nc2nc(C3CCCC3)[nH]c2c1=O,85,–,–,–,–
CCCn1c(Oc2ccc(S(N)(=O)=O)cc2)nc2nc(C3CCCC3)[nH]c2c1=O,> 1000,–,–,–,–
C[C@]12CC[C@H]3[C@@H](CCC4=CC(=O)CC[C@@]43C)[C@@H]1CC[C@@H]2O [TESTOSTERONE],–,–,–,–,Drug metabolism (Liver [11]): > 1.52 nmol/min/mg; Drug metabolism (Liver [12]): 0.05 nmol/min/mg; remaining at 0.5 h [3]: 2%; remaining at 0.5 h [4]: 84%
CCCn1c(Oc2cccc(C(F)(F)F)c2)nc2nc(C3CCCC3)[nH]c2c1=O,19,0,34,35,Ki (Adenosine receptor A1 [5]): 5.9 nM
CCCn1c(Oc2cccc(O)c2)nc2nc(C3CCCC3)[nH]c2c1=O,10.5,53,81,69,–
CCCn1c(-c2cccc(C(N)=O)c2)nc2nc(C3CCCC3)[nH]c2c1=O,> 1000,–,–,–,–
